Reference: ChEMBL document CHEMBL1125695, “Potential anti-AIDS drugs. Lipophilic, adenosine deaminase-activated prodrugs” (J Med Chem, 1991)

How the values were obtained:
[1] = Partition coefficient (logP); assay type: physicochemical; conditions: octanol/water
Method in brief: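 Microscale shake-flask method: compound from DMSO stock into 1.0 mL octanol-saturated 0.01 M potassium phosphate pH 7.0, then mixed with 1.0 mL buffer-saturated n-octanol at 24–26 °C. Stood 15 min, phases centrifuged, each analysed by HPLC. P is the octanol/buffer peak-area ratio; mean ± SD of three independent determinations.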

[2] = Kinetic parameter Vmax at pH 7.4 and 37 degree Centigrade; assay type: ADME
Method in brief: (§1)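 Calf intestinal mucosa adenosine deaminase with dideoxynucleoside substrates in 0.01 M Tris pH 7.4 at 37 °C. Aliquots quenched with cold 2 μM 2'-deoxycoformycin, ultrafiltered, and substrate loss followed by reversed-phase HPLC (CH3CN in pH 7.0 phosphate). Relative rates taken at 50 μM substrate with 0.7 unit/mL enzyme, referenced to ddA = 100.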

[3] = Kinetic parameter relative rate measured at 50 uM at pH 7.4 and 37 degree Centigrade; assay type: ADME; conditions: pH 7.4, 50 µM; method in brief: as §1
[4] = Anti-HIV activity (% toxicity) in ATH-8 cells at 5 uM in presence of 2'-deoxycoformycin at 10 uM; assay type: cell-based; conditions: human, ath-8, 5 µM
Method in brief: (§2)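 CD4+ ATH8 cells (200 000) exposed 1 h to cell-free HIV-1/IIIB, 43 TCID50 (1087 for one analogue), resuspended in 2 mL IL-2 medium with 15% fetal calf serum, cultured at 37 °C in 5% CO2 with or without compound; dCF alone 5 μM. Day 8 viable cells counted by dye exclusion. % protection and % toxicity computed versus infected-untreated and uninfected-untreated cells; ≤0 given as 0%. Minimum two separate experiments; representative test reported.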

[5] = Anti-HIV activity (% toxicity) in ATH-8 cells at 5 uM in absence of 2'-deoxycoformycin at 10 uM; assay type: cell-based; conditions: human, ath-8, 5 µM; method in brief: as §2
[6] = Anti-HIV activity (% protection) in ATH-8 cells at 5 uM in presence of 2'-deoxycoformycin at 10 uM; assay type: functional, Homo sapiens; method in brief: as §2
[7] = Anti-HIV activity (% protection) in ATH-8 cells at 5 uM in absence of 2'-deoxycoformycin at 10 uM; assay type: functional, Homo sapiens; method in brief: as §2
[8] = Anti-HIV activity (% toxicity) in ATH-8 cells at 5 uM in absence of 2'-deoxycoformycin at 20 uM; assay type: cell-based; conditions: human, ath-8, 5 µM; method in brief: as §2
[9] = Anti-HIV activity (% toxicity) in ATH-8 cells at 5 uM in absence of 2'-deoxycoformycin at 50 uM; assay type: cell-based; conditions: human, ath-8, 5 µM; method in brief: as §2
[10] = Anti-HIV activity (% toxicity) in ATH-8 cells at 5 uM in presence of 2'-deoxycoformycin at 0 uM; assay type: cell-based; conditions: human, ath-8, 5 µM; method in brief: as §2
[11] = Anti-HIV activity (% toxicity) in ATH-8 cells at 5 uM in presence of 2'-deoxycoformycin at 100 uM; assay type: cell-based; conditions: human, ath-8, 5 µM; method in brief: as §2
[12] = Anti-HIV activity (% toxicity) in ATH-8 cells at 5 uM in presence of 2'-deoxycoformycin at 20 uM; assay type: cell-based; conditions: human, ath-8, 5 µM; method in brief: as §2
[13] = Anti-HIV activity (% toxicity) in ATH-8 cells at 5 uM in presence of 2'-deoxycoformycin at 50 uM; assay type: cell-based; conditions: human, ath-8, 5 µM; method in brief: as §2
[14] = Anti-HIV activity (% toxicity) in ATH-8 cells at 5 uM in absence of 2'-deoxycoformycin at 0 uM; assay type: cell-based; conditions: human, ath-8, 5 µM; method in brief: as §2
[15] = Anti-HIV activity (% toxicity) in ATH-8 cells at 5 uM in absence of 2'-deoxycoformycin at 100 uM; assay type: cell-based; conditions: human, ath-8, 5 µM; method in brief: as §2
[16] = Anti-HIV activity (% protection) in ATH-8 cells at 5 uM in absence of 2'-deoxycoformycin at 100 uM; assay type: functional, Homo sapiens; method in brief: as §2
[17] = Anti-HIV activity (% protection) in ATH-8 cells at 5 uM in absence of 2'-deoxycoformycin at 20 uM; assay type: functional, Homo sapiens; method in brief: as §2
[18] = Anti-HIV activity (% protection) in ATH-8 cells at 5 uM in absence of 2'-deoxycoformycin at 50 uM; assay type: functional, Homo sapiens; method in brief: as §2
[19] = Anti-HIV activity (% protection) in ATH-8 cells at 5 uM in presence of 2'-deoxycoformycin at 0 uM; assay type: functional, Homo sapiens; method in brief: as §2
[20] = Anti-HIV activity (% protection) in ATH-8 cells at 5 uM in presence of 2'-deoxycoformycin at 100 uM; assay type: functional, Homo sapiens; method in brief: as §2
[21] = Anti-HIV activity (% protection) in ATH-8 cells at 5 uM in presence of 2'-deoxycoformycin at 20 uM; assay type: functional, Homo sapiens; method in brief: as §2
[22] = Anti-HIV activity (% protection) in ATH-8 cells at 5 uM in presence of 2'-deoxycoformycin at 50 uM; assay type: functional, Homo sapiens; method in brief: as §2
[23] = Anti-HIV activity (% protection) in ATH-8 cells at 5 uM in absence of 2'-deoxycoformycin at 0 uM; assay type: functional, Homo sapiens; method in brief: as §2
[24] = Anti-HIV activity (% toxicity) in ATH-8 cells at 5 uM in absence of 2'-deoxycoformycin at 5 uM; assay type: cell-based; conditions: human, ath-8, 5 µM; method in brief: as §2
[25] = Anti-HIV activity (% toxicity) in ATH-8 cells at 5 uM in presence of 2'-deoxycoformycin at 5 uM; assay type: cell-based; conditions: human, ath-8, 5 µM; method in brief: as §2
[26] = Anti-HIV activity (% protection) in ATH-8 cells at 5 uM in absence of 2''-deoxycoformycin at 5 uM; assay type: functional, Homo sapiens; method in brief: as §2
[27] = Anti-HIV activity (% protection) in ATH-8 cells at 5 uM in presence of 2'-deoxycoformycin at 5 uM; assay type: functional, Homo sapiens; method in brief: as §2
[28] = (§3) Anti-HIV activity (% toxicity) in ATH-8 cells at 5 uM; assay type: cell-based; conditions: human, ath-8, 5 µM; method in brief: as §2
[29] = (§4) Anti-HIV activity (%toxicity) in ATH-8 cells at 5 uM; assay type: cell-based; conditions: human, ath-8, 5 µM; method in brief: as §2
[30] = as §4; assay type: cell-based; conditions: human, ath-8, 5 µM; method in brief: as §2; remark: listed apart in the source
[31] = as §4; assay type: cell-based; conditions: human, ath-8, 5 µM; method in brief: as §2; remark: listed apart in the source
[32] = Anti-HIV activity (%protection) in ATH-8 cells at 5 uM in absence of 2''-deoxycoformycin at 20 uM; assay type: functional, Homo sapiens; method in brief: as §2
[33] = Anti-HIV activity (%protection) in ATH-8 cells at 5 uM in absence of 2''-deoxycoformycin at 0 uM; assay type: functional, Homo sapiens; method in brief: as §2
[34] = Anti-HIV activity (%protection) in ATH-8 cells at 5 uM in absence of 2''-deoxycoformycin at 100 uM; assay type: functional, Homo sapiens; method in brief: as §2
[35] = Anti-HIV activity (%protection) in ATH-8 cells at 5 uM in absence of 2''-deoxycoformycin at 50 uM; assay type: functional, Homo sapiens; method in brief: as §2
[36] = Anti-HIV activity (%protection) in ATH-8 cells at 5 uM in absence of 2'-deoxycoformycin at 5 uM; assay type: functional, Homo sapiens; method in brief: as §2
[37] = as §3; assay type: cell-based; conditions: human, ath-8, 5 µM; method in brief: as §2; remark: listed apart in the source
[38] = (§5) Anti-HIV activity in ATH-8 cells at 5 uM in absence of 2''-deoxycoformycin at 20 uM; assay type: cell-based; conditions: human, ath-8, 5 µM; method in brief: as §2
[39] = as §5; assay type: functional, Homo sapiens; method in brief: as §2

CNc1nc(C)nc2c1ncn2[C@@H]1O[C@H](CO)C[C@@H]1F
logP [1]: 0.64

Cc1nc(N)c2ncn([C@@H]3O[C@H](CO)C[C@@H]3F)c2n1
logP [1]: 0.12

Nc1ncnc2c1ncn2[C@H]1CC[C@@H](CO)O1
logP [1]: -0.29
Vmax [2]: 1.32 µmol/min/unit
Relative rate [3]: 100
Toxicity [4]: 22%
Toxicity [5]: 0%
Protection [6]: 86%
Protection [7]: 100%

OCC1CC(F)C(n2cnc3c(Cl)ncnc32)O1 (configuration not stated)
logP [1]: 0.32
Vmax [2]: 0.026 µmol/min/unit
Relative rate [3]: 0.06
Toxicity [8]: 26%
Toxicity [9]: 46%
Toxicity [10]: 14%
Toxicity [4]: 49%
Toxicity [11]: 72%
Toxicity [12]: 58%
Toxicity [13]: 56%
Toxicity [14]: 0%
Toxicity [5]: 5%
Toxicity [15]: 52%
Protection [16]: 35%
Protection [17]: 57%
Protection [18]: 53%
Protection [19]: 3%
Protection [6]: 15%
Protection [20]: 17%
Protection [21]: 11%
Protection [22]: 14%
Protection [23]: 0%
Protection [7]: 48%

Cc1nc2c(N)ncnc2n1C1OC(CO)CC1F (configuration not stated)
logP [1]: 0.1

CNc1ncnc2c1ncn2C1OC(CO)CC1F (configuration not stated)
logP [1]: 0.27
Vmax [2]: 0.00055 µmol/min/unit
Relative rate [3]: 0.04
Toxicity [8]: 0%
Toxicity [24]: 0%
Toxicity [9]: 6%
Toxicity [10]: 11%
Toxicity [4]: 7%
Toxicity [11]: 70%
Toxicity [12]: 0%
Toxicity [25]: 3%
Toxicity [13]: 46%
Toxicity [14]: 0%
Toxicity [5]: 0%
Toxicity [15]: 44%
Protection [16]: 27%
Protection [17]: 32%
Protection [18]: 37%
Protection [26]: 13%
Protection [19]: 0%
Protection [6]: 2%
Protection [20]: 0%
Protection [21]: 0%
Protection [27]: 1%
Protection [22]: 0%
Protection [23]: 0%
Protection [7]: 24%

OCC1CC(F)C(n2cnc3cncnc32)O1 (configuration not stated)
logP [1]: -0.4

OCC1CC(F)C(n2cnc3c(O)ncnc32)O1 (configuration not stated)
logP [1]: -1.21

Nc1c2ncn(C3OC(CO)CC3F)c2nc[n+]1[O-] (configuration not stated)
logP [1]: -1.38

O=C(Nc1ncnc2c1ncn2C1OC(CO)CC1F)c1ccccc1 (configuration not stated)
logP [1]: 0.73
Toxicity [28]: 8%
Toxicity [29]: 0%
Toxicity [30]: 0%
Toxicity [31]: 0%
Protection [32]: 30%
Protection [33]: 0%
Protection [34]: 21%
Protection [35]: 29%
Protection [36]: 8%
Toxicity [37]: 2%

O=c1[nH]cnc2c1ncn2[C@H]1CC[C@@H](CO)O1 [DIDANOSINE]
Toxicity [38]: 0%
Protection [39]: 100%

Nc1ncnc2c1ncn2[C@@H]1O[C@H](CO)C[C@@H]1F [LODENOSINE]
Vmax [2]: 0.23 µmol/min/unit
Relative rate [3]: 6
Toxicity [8]: 0%
Toxicity [9]: 0%
Toxicity [10]: 11%
Toxicity [12]: 17%
Toxicity [13]: 54%
Toxicity [14]: 0%
Protection [17]: 70%
Protection [18]: 84%
Protection [19]: 0%
Protection [21]: 68%
Protection [22]: 48%
Protection [23]: 0%

Nc1ccn([C@H]2CC[C@@H](CO)O2)c(=O)n1 [ZALCITABINE]
logP [1]: -1.33

Cc1cn([C@H]2C[C@H](N=[N+]=[N-])[C@@H](CO)O2)c(=O)[nH]c1=O [ZIDOVUDINE]
logP [1]: 0.05
